Experimental data reported in ChEMBL document CHEMBL4513216, “Probing the Open Global Health Chemical Diversity Library for Multistage-Active Starting Points for Next-Generation Antimalarials” (ACS Infect Dis, 2020).

Assay: Toxicity liver stage against HepG2, at 10uM
Format: cell-based
Set-up: test concentration 10 uM, cell line HepG2-A16-CD81EGFP
Details: human, HepG2-A16-CD81EGFP cells; read-out: INHIBITION
Outline: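 Uninfected HepG2-A16-CD81EGFP cells, 3 × 10^3 per well, 1536-well, plated on prespotted compound at 10 μM final, parasite-free screening media added to match infected plates; puromycin 10 μM positive, DMSO 0.5% negative; run in parallel with 48 h PbLuc assay at 37 °C, 5% CO2; viability by CellTiter-Glo luminescence, normalized to controls.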

Structure (SMILES) | cytotoxicity at 10 µM [%]
Cc1cc(C(=O)Nc2cc(C3CC3)n[nH]2)c2c(C)nn(C)c2n1 | -2.14
Cc1cccc(N2CCN(CCNC(=O)C(C)n3cncn3)CC2)c1 (stereo unspecified) | -1.91
Cn1ccc(CN2CCC(NC(=O)Cc3ccccc3)CC2)cc1=O | -9.75
CCN1CCN(Cc2nc(CCc3ccccc3)n[nH]2)CC1 | -10.7
Cc1cccc(CS(=O)(=O)Cc2ccn(C)c(=O)c2)c1 | 2.29
CC(CNC(=O)c1cccc(-n2cccn2)c1)Cn1ccnc1 (stereo unspecified) | 0.335
COc1ccc(-c2ccc(C(=O)N3CCC[C@@H]3CO)o2)cc1 | 7.44
c1cn(-c2nccnc2C2CCCN(C3CCOCC3)C2)cn1 (stereo unspecified) | 4.19
CCn1nc2c(cc1=O)CN(c1ncnc3ccsc13)CC2 | 49.6
CCC(CC)(CCO)CNC(=O)c1ccon1 | 6.27
CO[C@H]1CCN(Cc2cccc(C)n2)[C@@H]2CN(Cc3cccnc3)C[C@H]12 | -11.3
CN1CCC2(CCC1=O)CCN(C(=O)Cc1ccc(O)c(F)c1)CC2 | -8.99
COCc1nnc(-c2cccc(C(=O)OC(C)C)c2)o1 | -21.8
CC(=O)N1CCN([C@@H]2CN(C(=O)c3ccccc3C)C[C@H]2O)CC1 | -3.79
Cn1cc(-c2nc(C(=O)N3CCCC3Cn3cccn3)cs2)cn1 (stereo unspecified) | -9.25
CC(C)C(C(=O)N1CCC(Nc2cccnn2)CC1)n1cncn1 (stereo unspecified) | -4.35
Cc1cnc(C(=O)N2C[C@H](N3CCOCC3)[C@@H]3OCCC[C@@H]32)cn1 | -107
O=C(NCC1CCCCC1)NC1CCCc2c1cnn2CCO (stereo unspecified) | -2.92
COc1ccc(OCc2nc(C(=O)N3CC(O)C3)co2)cc1 | -9.29
CC(C)NS(=O)(=O)c1cc(C(=O)O)cc(-c2ccc(CN(C)C)cc2)c1 | 13.3
COC(=O)N1CCCCC1C(=O)N1CCCN(c2ccnc(C)c2)CC1 (stereo unspecified) | -3.76

Structure (SMILES) | cytotoxicity at 10 µM [%]
CC(C)OCCNC(=O)C1CCC(=O)N(C2CCCC2)C1 (stereo unspecified) | -12.5
CC(C)c1nccn1-c1cncc(C2CCCN(C3CCCC3)C2)n1 (stereo unspecified) | -6.63
Cc1nccn1CCCC(=O)N1CCCN(c2cccnn2)CC1 | -9.35
Cc1ncc(C(=O)N2CCCC(n3nc(C)nc3C)C2)c(C(C)C)n1 (stereo unspecified) | -1.81
Cc1nccn1[C@@H]1CC[C@@H](N(C)S(=O)(=O)c2ccccc2F)[C@H]1O | 1.17
c1cnn(CC2CN(CCCOc3ccc4c(c3)OCO4)CCO2)c1 (stereo unspecified) | 0.568
CC(C)Oc1ccc(C(=O)Nc2nncs2)cn1 | -7.94
CCNC(=O)N1CC[C@H]2CC(=O)N(CC(N)=O)CC[C@H]2C1 | 10
CN1CCCN(c2nc3c(cnn3C(C)(C)C)c(=O)[nH]2)CC1 | -11.9
Cc1ccc(C)c2c(C)c(C(=O)NCC[S+](C)[O-])[nH]c12 (stereo unspecified) | 3.03
Cc1nc2ccc(C(=O)N(CCC#N)CCC#N)cc2nc1C | -12.8
CC(C)(C)c1nc(CN2CCC(c3nc4cc(Cl)ccc4o3)CC2)no1 | 3.9
COCCCSc1ccc(NCc2ccc(C)cn2)cc1 | 15.8
COc1ccccc1OCc1cc(C(=O)N2C[C@H](O)[C@@H](N(C)C)C2)n[nH]1 | 3.2
Cn1nc(CC(C)(C)C)cc1NC(=O)c1ccc2[nH]nnc2c1 | 1.25
Cn1cnnc1CNC(=O)C1CCCN(Cc2cccc(F)c2)C1 (stereo unspecified) | 5.49
O=C(c1cscn1)N1C[C@H]2CN(Cc3nccs3)C[C@H]2C1 | -65.4
CN[C@@H](C)C(=O)N(Cc1cccc(C)c1)Cc1ccccc1OC | -39.5
N#Cc1c(N)nc2c(c1-c1c[nH]nc1C1CCCCC1)COCC2 | 6.75
CC(NCc1cnn(C)c1)c1noc(-c2ccc(Cl)cc2)n1 (stereo unspecified) | 3.97
COc1ccc(C)cc1C(=O)N1CCCC(n2cncn2)C1 (stereo unspecified) | -13.3

Structure (SMILES) | cytotoxicity at 10 µM [%]
Cc1nnc2ccc(N3CCC4(CCOC4)C3)nn12 (stereo unspecified) | 4.29
O=C(Cc1ccc(S(=O)(=O)C(F)F)cc1)N1CCC1 | -17
O=C(OC1CCC1)c1ncccc1OCC(F)(F)F | -12.6
Fc1cc(CN2CCCC2Cn2cncn2)c2ncccc2c1 (stereo unspecified) | -14.1
Cc1ncccc1C(=O)Nc1cccc2c1C(=O)NC2 | 1.85
c1ccc(CCN2CCN(c3ncnc4[nH]ccc34)CC2)cc1 | 5.09
CC(=O)c1ccc(C(=O)NCCCOC(C)c2ccccc2)s1 (stereo unspecified) | -14.1
CN1CCCC(N2CCN(c3nc4ccccn4c3C#N)CC2)C1 (stereo unspecified) | 1.52
Cc1ncc2c(n1)CCN(Cc1nc3ccccc3o1)C2 | 1.66
COCCNC(=O)Nc1cccc2c1CCN(S(C)(=O)=O)C2 | 7.37
Cc1cc(C(=O)N(C)C2CCN(C)C2)c2ccc(F)cc2n1 (stereo unspecified) | -2.55
COc1ccc(N2CCN(C(=O)Cn3nc(C)c(C)c3C)C(C)C2)cc1 (stereo unspecified) | -4.33
CCc1[nH]c2c(CNC(=O)C3CCC(=O)NC3)cc(C)cc2c1C (stereo unspecified) | -3.79
Cc1cccnc1CN1CCN(C[C@]2(O)CCCN3CCCC[C@@H]32)CC1 | -0.418
CCN(CC)S(=O)(=O)N1CCCC(c2cccc(C(=O)O)c2)C1 (stereo unspecified) | -10
COc1ccc(CNC(=O)N2CCN(CC(O)C3CC3)CC2)cc1 (stereo unspecified) | 7.11
FC(F)(F)c1n[nH]c2c1CN(Cc1cn3ccccc3n1)CC2 | 7.76
Cc1ccccc1[C@@H]1CN(Cc2c(C)noc2C)C[C@H]1C(=O)O | -7.74
CCN(CC(C)C#N)C(=O)CSc1ccc(C(F)(F)F)cn1 (stereo unspecified) | 9.81
Fc1ccc(CN2CCC3(CC2)CC(c2cccnc2)CO3)cc1 (stereo unspecified) | -4.85
CC(C)CCN1C[C@H]2CCN(C(=O)NC3CCCC3)CC[C@H]2S1(=O)=O | 4.87

Structure (SMILES) | cytotoxicity at 10 µM [%]
c1cc(CN2CCN(Cc3ccon3)C3(CCCCC3)C2)no1 | -16.7
Cc1cc(NC(C)Cn2cccn2)n2nccc2n1 (stereo unspecified) | 1.99
O=C(NCC1CC1)C1CN(C(=O)c2cnccn2)CC12CCOCC2 (stereo unspecified) | 8.27
Cc1ccc(NC(=O)N2CCCC(O)(CO)CC2)cc1Cl (stereo unspecified) | 1.96
Cc1nn(C)c(C)c1C1CCCN1c1ncnc2sccc12 (stereo unspecified) | 44.1
Cc1occc1C(=O)N1CCC2(CCN(Cc3nccs3)C2)CC1 | -12.5
CN(Cc1ccccn1)C(=O)c1nn(C)c2c1CCN(CC1CC1)C2 | -1.68
CC(Cn1cncn1)NC(=O)N1CC2(CCCC2)c2ccccc21 (stereo unspecified) | 5.65
Cc1cnn(CC(C)NCc2csc(-c3ccsc3)n2)c1 (stereo unspecified) | -6.79
O=C(NCc1nccs1)N1CCOC(c2ccccc2Cl)C1 (stereo unspecified) | -3.67
CCc1oc(C(=O)N(C)Cc2ccncc2)cc1CN(CC)CC | -1.81
Cc1cn(CC(=O)NC2CCC3(CC2)OCCO3)c2ccccc12 | -1.21
O=C(Cc1cccc(F)c1F)NS(=O)(=O)c1cncc(Cl)c1 | 14.5
CN(Cc1ccsc1)Cc1nc(-c2cnccn2)no1 | -0.164
Cc1ccc(C2CCCN2S(=O)(=O)N(C)Cc2cnccn2)o1 (stereo unspecified) | 0.78
COCCN1C(=O)CO[C@H]2CN(Cc3cccc(OC)c3F)C[C@@H]21 | -0.0572
Cc1cccc(OCC(=O)N(Cc2ccncc2)C2CC2)c1 | -40.4
O=C(c1ccsc1)N1CC(C(=O)N2CCOCC2)C2(CCOCC2)C1 (stereo unspecified) | -1.1
